Results as given in ChEMBL document CHEMBL1944546, “Structure-activity relationships of novel alkylides: 3-O-arylalkyl clarithromycin derivatives with improved antibacterial activities” (2012).
≈ marks a conversion by molar mass, not a printed value.

How the values were obtained:
Streptococcus pneumoniae [1] = test: Antibacterial activity against erythromycin-susceptible Streptococcus pneumoniae ATCC 49619 by broth microdilution method; type: functional
Method in brief: (§1)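 MIC read by broth microdilution following CLSI (2010) guidance. The clinical isolates were identified by 16S rDNA sequencing and labelled by genotype and phenotype. S. aureus ATCC 29213 and S. pneumoniae ATCC 49619 were the control strains. Azithromycin, clarithromycin and 3-OH-clarithromycin were run as reference compounds.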

Streptococcus pneumoniae [2] = test: Antibacterial activity against penicillin-, constitutive MLS-resistant Streptococcus pneumoniae PU 11 by broth microdilution method; type: functional
Method in brief: (§2)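 MIC by broth microdilution following CLSI (2010) recommendations, using clinical isolates identified by 16S rDNA sequencing and labelled by genotype and phenotype. S. aureus ATCC 29213 and S. pneumoniae ATCC 49619 were run as control strains, and azithromycin, clarithromycin and 3-OH-clarithromycin were tested as reference agents.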

Streptococcus pneumoniae [3] = test: Antibacterial activity against efflux,penicillin-susceptible Streptococcus pneumoniae PU 09 by broth microdilution method; type: functional; method in brief: as §1
Streptococcus pneumoniae [4] = test: Antibacterial activity against penicillin-susceptible, constitutive MLS-resistant Streptococcus pneumoniae PU 27 by broth microdilution method; type: functional; method in brief: as §2
[5] = system: Streptococcus dysgalactiae; test: Antibacterial activity against efflux, erythromycin-resistant Streptococcus dysgalactiae A 1 by broth microdilution method; type: functional; method in brief: as §2
Streptococcus pyogenes [6] = test: Antibacterial activity against constitutive MLS-resistant Streptococcus pyogenes A 2 by broth microdilution method; type: functional; method in brief: as §2
Streptococcus pyogenes [7] = test: Antibacterial activity against erythromycin-susceptible Streptococcus pyogenes A 3 by broth microdilution method; type: functional; method in brief: as §1
Staphylococcus aureus [8] = test: Antibacterial activity against erythromycin-susceptible Staphylococcus aureus ATCC 29213 by broth microdilution method; type: functional; method in brief: as §1
Staphylococcus aureus [9] = test: Antibacterial activity against methicillin-, constitutive MLS-resistant […] by broth microdilution method; type: functional; method in brief: as §2
Staphylococcus aureus [10] = test: Antibacterial activity against methicillin-susceptible, inducible MLS-resistant Staphylococcus aureus PU 64 by broth microdilution method; type: functional; method in brief: as §2
[11] = system: Staphylococcus haemolyticus; test: Antibacterial activity against methicillin-resistant, coagulase-negative, constitutive MLS-resistant Staphylococcus haemolyticus PU 19 by broth microdilution method; type: functional; method in brief: as §2
[12] = system: Staphylococcus epidermidis; test: Antibacterial activity against methicillin-susceptible, inducible MLS-resistant Staphylococcus epidermidis E1 by broth microdilution method; type: functional; method in brief: as §2
[13] = system: Staphylococcus epidermidis; test: Antibacterial activity against methicillin-resistant, constitutive MLS-resistant Staphylococcus epidermidis E2 by broth microdilution method; type: functional; method in brief: as §2
Staphylococcus hominis [14] = test: Antibacterial activity against methicillin-resistant, coagulase-negative, inducible MLS-resistant Staphylococcus hominis E3 by broth microdilution method; type: functional; method in brief: as §2
[15] = system: Staphylococcus epidermidis; test: Ratio of MIC for clarithromycin to compound for methicillin-susceptible, inducible MLS-resistant Staphylococcus epidermidis E1 by broth microdilution method; type: functional
[16] = system: Staphylococcus epidermidis; test: Ratio of MIC for azithromycin to compound for methicillin-susceptible, inducible MLS-resistant Staphylococcus epidermidis E1 by broth microdilution method; type: functional
Staphylococcus aureus [17] = test: Antibacterial activity against methicillin-, inducible MLS-resistant Staphylococcus aureus PU 32 by broth microdilution method
Staphylococcus aureus [18] = test: Antibacterial activity against methicillin-, inducible MLS-resistant […] by broth microdilution method; type: functional; method in brief: as §2
Streptococcus pneumoniae [19] = test: Ratio of MIC for clarithromycin to compound for efflux,penicillin-susceptible Streptococcus pneumoniae PU 09 by broth microdilution method; type: functional
Method in brief: (§3)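 MICs of the test compounds and of the reference macrolides (azithromycin, clarithromycin) were determined side by side by broth microdilution following CLSI (2010). The clinical isolates were identified by 16S rDNA sequencing and labelled by genotype and phenotype. S. aureus ATCC 29213 and S. pneumoniae ATCC 49619 served as control strains.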

Streptococcus pneumoniae [20] = test: Ratio of MIC for azithromycin to compound for efflux,penicillin-susceptible Streptococcus pneumoniae PU 09 by broth microdilution method; type: functional; method in brief: as §3
[21] = system: Streptococcus dysgalactiae; test: Ratio of MIC for clarithromycin to compound for efflux, erythromycin-resistant Streptococcus dysgalactiae A 1 by broth microdilution method; type: functional; method in brief: as §3
[22] = system: Streptococcus dysgalactiae; test: Ratio of MIC for azithromycin to compound for efflux, erythromycin-resistant Streptococcus dysgalactiae A 1 by broth microdilution method; type: functional; method in brief: as §3
Staphylococcus hominis [23] = test: Ratio of MIC for clarithromycin to compound for methicillin-resistant, coagulase-negative, inducible MLS-resistant Staphylococcus hominis E3 by broth microdilution method; type: functional; method in brief: as §3
Staphylococcus hominis [24] = test: Ratio of MIC for azithromycin to compound for methicillin-resistant, coagulase-negative, inducible MLS-resistant Staphylococcus hominis E3 by broth microdilution method; type: functional; method in brief: as §3

Row | Structure (SMILES) | MIC (Streptococcus pneumoniae [1]) | MIC (Streptococcus pneumoniae [2]) | MIC (Streptococcus pneumoniae [3]) | MIC (Streptococcus pneumoniae [4]) | MIC [5] | MIC (Streptococcus pyogenes [6]) | MIC (Streptococcus pyogenes [7]) | MIC (Staphylococcus aureus [8]) | MIC (Staphylococcus aureus [9]) | MIC (Staphylococcus aureus [10]) | MIC [11] | MIC [12] | MIC [13] | MIC (Staphylococcus hominis [14]) | Ratio [15] | Ratio [16] | MIC (Staphylococcus aureus [17]) | also measured
1 | CC[C@H]1OC(=O)[C@H](C)[C@@H](OCCCc2cncnc2)[C@H](C)[C@@H](O[C@@H]2O[C@H](C)C[C@H](N(C)C)[C@H]2O)[C@](C)(OC)C[C@@H](C)/C(=N\O)[C@H](C)[C@@H](O)[C@]1(C)O | 1 µg/mL (≈ 1.38 µM) | > 256 µg/mL | 2 µg/mL (≈ 2.76 µM) | 64 µg/mL (≈ 88.3 µM) | 2 µg/mL (≈ 2.76 µM) | > 256 µg/mL | 0.5 µg/mL (≈ 0.69 µM) | 8 µg/mL (≈ 11 µM) | > 256 µg/mL | 8 µg/mL (≈ 11 µM) | > 256 µg/mL | 16 µg/mL (≈ 22.1 µM) | > 256 µg/mL | > 256 µg/mL | >16 | >16 | 8 µg/mL (≈ 11 µM) | –
2 | CC[C@H]1OC(=O)[C@H](C)[C@@H](O[C@H]2C[C@@](C)(OC)[C@@H](O)[C@H](C)O2)[C@H](C)[C@@H](O[C@@H]2O[C@H](C)C[C@H](N(C)C)[C@H]2O)[C@](C)(O)C[C@@H](C)CN(C)[C@H](C)[C@@H](O)[C@]1(C)O [AZITHROMYCIN] | 0.25 µg/mL (≈ 0.334 µM) | > 256 µg/mL | 8 µg/mL (≈ 10.7 µM) | 64 µg/mL (≈ 85.4 µM) | 32 µg/mL (≈ 42.7 µM) | > 256 µg/mL | 0.125 µg/mL (≈ 0.167 µM) | 1 µg/mL (≈ 1.34 µM) | > 256 µg/mL | 8 µg/mL (≈ 10.7 µM) | > 256 µg/mL | > 256 µg/mL | > 256 µg/mL | > 256 µg/mL | – | – | 8 µg/mL (≈ 10.7 µM) | –
3 | CC[C@H]1OC(=O)[C@H](C)[C@@H](OCCCc2cccnc2)[C@H](C)[C@@H](O[C@@H]2O[C@H](C)C[C@H](N(C)C)[C@H]2O)[C@](C)(OC)C[C@@H](C)/C(=N\OCc2ccccc2Cl)[C@H](C)[C@H]2OC(=O)O[C@@]21C | 8 µg/mL (≈ 9.15 µM) | 64 µg/mL (≈ 73.2 µM) | 16 µg/mL (≈ 18.3 µM) | 32 µg/mL (≈ 36.6 µM) | 16 µg/mL (≈ 18.3 µM) | 32 µg/mL (≈ 36.6 µM) | 8 µg/mL (≈ 9.15 µM) | > 256 µg/mL | > 256 µg/mL | > 256 µg/mL | > 256 µg/mL | > 256 µg/mL | > 256 µg/mL | > 256 µg/mL | – | – | > 256 µg/mL | –
4 | CC[C@H]1OC(=O)[C@H](C)[C@@H](O[C@H]2C[C@@](C)(OC)[C@@H](O)[C@H](C)O2)[C@H](C)[C@@H](O[C@@H]2O[C@H](C)C[C@H](N(C)C)[C@H]2O)[C@](C)(OC)C[C@@H](C)C(=O)[C@H](C)[C@@H](O)[C@]1(C)O [CLARITHROMYCIN] | 0.032 µg/mL (≈ 0.0428 µM) | > 256 µg/mL | 4 µg/mL (≈ 5.35 µM) | 1 µg/mL (≈ 1.34 µM) | 8 µg/mL (≈ 10.7 µM) | > 256 µg/mL | 0.032 µg/mL (≈ 0.0428 µM) | 0.25 µg/mL (≈ 0.334 µM) | > 256 µg/mL | 2 µg/mL (≈ 2.67 µM) | > 256 µg/mL | > 256 µg/mL | > 256 µg/mL | > 256 µg/mL | – | – | 1 µg/mL (≈ 1.34 µM) | –
5 | CC[C@H]1OC(=O)[C@H](C)[C@@H](OC/C=C/c2cncnc2)[C@H](C)[C@@H](O[C@@H]2O[C@H](C)C[C@H](N(C)C)[C@H]2O)[C@](C)(OC)C[C@@H](C)/C(=N\OCc2c(C)cc(C)cc2C)[C@H](C)[C@H]2OC(=O)O[C@@]21C | 16 µg/mL (≈ 18.2 µM) | 64 µg/mL (≈ 72.6 µM) | 32 µg/mL (≈ 36.3 µM) | 64 µg/mL (≈ 72.6 µM) | 32 µg/mL (≈ 36.3 µM) | 32 µg/mL (≈ 36.3 µM) | 32 µg/mL (≈ 36.3 µM) | > 256 µg/mL | > 256 µg/mL | > 256 µg/mL | > 256 µg/mL | > 256 µg/mL | > 256 µg/mL | > 256 µg/mL | – | – | > 256 µg/mL | –
6 | CC[C@H]1OC(=O)[C@H](C)[C@@H](OCC#Cc2cncnc2)[C@H](C)[C@@H](O[C@@H]2O[C@H](C)C[C@H](N(C)C)[C@H]2O)[C@](C)(OC)C[C@@H](C)/C(=N\O)[C@H](C)[C@@H](O)[C@]1(C)O | > 256 µg/mL | > 256 µg/mL | > 256 µg/mL | > 256 µg/mL | > 256 µg/mL | > 256 µg/mL | > 256 µg/mL | > 256 µg/mL | > 256 µg/mL | > 256 µg/mL | > 256 µg/mL | > 256 µg/mL | > 256 µg/mL | > 256 µg/mL | – | – | > 256 µg/mL | –
7 | CC[C@H]1OC(=O)[C@H](C)[C@@H](O/C=C\Cc2cncnc2)[C@H](C)[C@@H](O[C@@H]2O[C@H](C)C[C@H](N(C)C)[C@H]2O)[C@](C)(OC)C[C@@H](C)/C(=N\O)[C@H](C)[C@H]2OC(=O)O[C@@]21C | 0.032 µg/mL (≈ 0.0427 µM) | > 256 µg/mL | 0.125 µg/mL (≈ 0.167 µM) | 1 µg/mL (≈ 1.34 µM) | 0.125 µg/mL (≈ 0.167 µM) | > 256 µg/mL | 0.016 µg/mL (≈ 0.0214 µM) | 0.5 µg/mL (≈ 0.668 µM) | > 256 µg/mL | 0.25 µg/mL (≈ 0.334 µM) | > 256 µg/mL | 0.25 µg/mL (≈ 0.334 µM) | > 256 µg/mL | 0.25 µg/mL (≈ 0.334 µM) | 1024 | 1024 | – | MIC (Staphylococcus aureus [18]): 0.25 µg/mL (≈ 0.334 µM); Ratio (Streptococcus pneumoniae [19]): 32; Ratio (Streptococcus pneumoniae [20]): 32; Ratio [21]: 32; Ratio [22]: 32; Ratio (Staphylococcus hominis [23]): 1024; Ratio (Staphylococcus hominis [24]): 1024
8 | CC[C@H]1OC(=O)[C@H](C)[C@@H](O/C=C\Cc2cncnc2)[C@H](C)[C@@H](O[C@@H]2O[C@H](C)C[C@H](N(C)C)[C@H]2O)[C@](C)(OC)C[C@@H](C)C(=O)[C@H](C)[C@@H](O)[C@]1(C)O | 1 µg/mL (≈ 1.41 µM) | > 256 µg/mL | 1 µg/mL (≈ 1.41 µM) | 32 µg/mL (≈ 45.2 µM) | 4 µg/mL (≈ 5.65 µM) | > 256 µg/mL | 4 µg/mL (≈ 5.65 µM) | 8 µg/mL (≈ 11.3 µM) | > 256 µg/mL | 8 µg/mL (≈ 11.3 µM) | > 256 µg/mL | 4 µg/mL (≈ 5.65 µM) | > 256 µg/mL | 8 µg/mL (≈ 11.3 µM) | >16 | >16 | 4 µg/mL (≈ 5.65 µM) | –
